According to ChEMBL document CHEMBL1154236, “Monoterpenes from Paeonia albiflora and their inhibitory activity on nitric oxide production by lipopolysaccharide-activated microglia” (J Nat Prod, 2009):

Tested on: N9
Experiment: Antiinflammatory activity against mouse N9 cells assessed as inhibition of LPS-induced nitric oxide production after 48 hrs by Griess reaction relative to control
Format: functional, cell-based
Details: Homo sapiens, N9, 48 h
Method in brief: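 Murine N9 microglia (IMDM, 5% heat-inactivated FBS, 2 mM L-glutamine, 5 × 10^-5 M 2-mercaptoethanol), 1 × 10^5 cells/well, precultured 24 h at 37 °C, 5% CO2. Then LPS 1 µg/mL plus compound (DMSO stock diluted in PBS pH 7.4, DMSO ≤0.1%) for 48 h. Supernatant nitrite read by Griess reagent, 15 min room temperature, A540. Expressed as % of LPS-only response. IC50 from linear/nonlinear regression, n = 3. Curcumin positive control.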

Structure (SMILES): COC1O[C@@]2(C)CC(=O)[C@@H]3C[C@]2(O[C@@H]2O[C@H](CO)[C@@H](O)[C@H](O)[C@H]2O)[C@@]13COC(=O)c1ccccc1 (stereo partly specified)
- IC50: > 100 µM
